What is called inhibition in vivo is the drop in the measured response relative to a control, in per cent. As a reminder, the ED50 is the midpoint of the dose-response relation. By IC50 is commonly meant the concentration that inhibits the measured activity by half. Read a high IC50 as lower potency.

The record followed here is ChEMBL document CHEMBL1770101, “Synthesis, anti-inflammatory activity and COX-1/COX-2 inhibition of novel substituted cyclic imides. Part 1: Molecular docking study” (Eur J Med Chem, 2011).

Assay [1] deals with Rattus norvegicus. Nature of the assay: Antiinflammatory activity in Sprague-Dawley rat assessed as inhibition of carrageenan-induced paw edema at 100 mg/kg, ip after 1 hr by plethysmometer. It is filed as functional. The following applies: route intraperitoneal. In outline:
(§1)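 Male Sprague-Dawley rats (250 g), fasted at least 16 h with free access to water, six per group. Test compound given IP at 100 mg/kg as 1 mL suspension in 0.5% methyl cellulose.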
In general terms: Carrageenan injected into the paw causes an acute inflammation.

For assay [2], the system named is Rattus norvegicus. Nature of the assay: Antiinflammatory activity in Sprague-Dawley rat assessed as inhibition of carrageenan-induced paw edema at 100 mg/kg, ip after 2 hrs by plethysmometer. It is filed as functional. The note with it: route intraperitoneal. In outline:
as §1

Assay [3] deals with Rattus norvegicus. The experiment in a line: Antiinflammatory activity in ip dosed Sprague-Dawley rat assessed as inhibition of carrageenan-induced paw edema after 2 hrs by plethysmometer. It is filed as functional. In outline:
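Male Sprague-Dawley rats (250 g), fasted at least 16 h with water available, six per group. Compounds dosed IP as 1 mL suspension in 0.5% methyl cellulose. Paw volume measured by water displacement plethysmometer before and after treatment. % inhibition = (1 − D/C) × 100 versus controls.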

Assay [4] deals with T1, Prostaglandin G/H synthase 1 (Ovis aries, UniProt P05979).
T1 sequence (P05979 whole entry): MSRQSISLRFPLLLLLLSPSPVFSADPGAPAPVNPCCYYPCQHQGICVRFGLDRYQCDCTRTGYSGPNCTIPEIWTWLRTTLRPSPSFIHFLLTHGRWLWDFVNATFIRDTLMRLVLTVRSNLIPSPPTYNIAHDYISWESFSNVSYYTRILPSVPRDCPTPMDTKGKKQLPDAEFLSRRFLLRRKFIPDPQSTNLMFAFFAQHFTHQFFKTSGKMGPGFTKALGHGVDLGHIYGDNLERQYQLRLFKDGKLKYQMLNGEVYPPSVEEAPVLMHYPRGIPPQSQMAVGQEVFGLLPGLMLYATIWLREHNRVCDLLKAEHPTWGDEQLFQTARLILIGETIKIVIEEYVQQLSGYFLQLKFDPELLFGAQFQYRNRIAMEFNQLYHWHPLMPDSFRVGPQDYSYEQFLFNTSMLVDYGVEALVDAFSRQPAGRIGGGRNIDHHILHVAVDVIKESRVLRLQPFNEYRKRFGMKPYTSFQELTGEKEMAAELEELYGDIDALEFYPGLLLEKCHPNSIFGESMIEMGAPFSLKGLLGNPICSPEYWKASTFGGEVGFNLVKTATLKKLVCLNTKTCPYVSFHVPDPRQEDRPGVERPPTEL
The experiment in a line: Inhibition of ovine COX1 after 5 mins by enzyme immunoassay.

Turning to `O=c1c2ccccc2c2ccccc2c(=O)n1-c1cc(Cl)c(Cl)c(Cl)c1`, the results for the inhibition in vivo at 100 mg/kg in the assay with Rattus norvegicus [1] and in the assay on Rattus norvegicus [2] were 75% and 72%, respectively. For the same molecule, the 50% effective dose (ED50) in the assay on Rattus norvegicus [3] turned out to be 150 mg/kg. The molecule also yielded an IC50 in assay [4] of over 100 µM.

Regarding `O=C1c2cc(Cl)c(Cl)cc2C(=O)N1c1cc(Cl)c(Cl)c(Cl)c1`, the inhibition in vivo at 100 mg/kg in the assay with Rattus norvegicus [1] was 75%; with Rattus norvegicus [2] it was 65%. For the same molecule, the median effective dose (ED50) with Rattus norvegicus [3] turned out to be 187 mg/kg. The same molecule returned an IC50 in assay [4] of over 100 µM.

As for `COc1cc(N2C(=O)c3cc(Cl)c(Cl)cc3C2=O)cc(OC)c1OC`, the inhibition in vivo at 100 mg/kg was 59% with Rattus norvegicus [1] and 80% in the assay with Rattus norvegicus [2]. In the assay on Rattus norvegicus [3], the ED50 came to 186 mg/kg. For the same molecule, the IC50 in assay [4] was over 100 µM.

As for `COc1cc(N2C(=O)c3ccc([N+](=O)[O-])cc3C2=O)cc(OC)c1OC`, the values for the inhibition in vivo at 100 mg/kg in the assay on Rattus norvegicus [1] and in the assay with Rattus norvegicus [2] were 87% and 94%, respectively. In addition, in the assay with Rattus norvegicus [3], the median effective dose (ED50) was found to be 105 mg/kg. The same molecule gave an IC50 in assay [4] of 40 µM.

As to `COc1cc(N2C(=O)c3c(Cl)c(Cl)c(Cl)c(Cl)c3C2=O)cc(OC)c1OC`, the inhibition in vivo at 100 mg/kg in the assay with Rattus norvegicus [2] came out at 53%. The ED50 in the assay with Rattus norvegicus [3] amounted to 212 mg/kg. Besides, the 50% inhibitory concentration (IC50) in assay [4] is over 100 µM.

In assay [4], `COc1cc(N2C(=O)[C@H]3CC=CC[C@H]3C2=O)cc(OC)c1OC` came in with an IC50 of over 100 µM.

Molecule `O=C1c2c(Br)c(Br)c(Br)c(Br)c2C(=O)N1c1cc(Cl)c(Cl)c(Cl)c1` showed a 50% inhibitory concentration (IC50) in assay [4] of over 100 µM.

For `COc1cc(N2C(=O)CCC2=O)cc(OC)c1OC`, the inhibition in vivo at 100 mg/kg was determined as 20% in the assay on Rattus norvegicus [1] and 40% in the assay on Rattus norvegicus [2]. The half-inhibitory concentration (IC50) in assay [4] is over 100 µM.

For `Cc1ccc2c(c1)C(=O)N(c1cc(Cl)c(Cl)c(Cl)c1)C2=O`, the inhibition in vivo at 100 mg/kg in the assay with Rattus norvegicus [1] is 36%; in the assay with Rattus norvegicus [2] it was 65%. Besides, the 50% effective dose (ED50) in the assay on Rattus norvegicus [3] is 183 mg/kg. Moreover, the 50% inhibitory concentration (IC50) in assay [4] is over 100 µM.

Consider `COc1cc(N2C(=O)c3nccnc3C2=O)cc(OC)c1OC`, for which the inhibition in vivo at 100 mg/kg with Rattus norvegicus [1] was 72%; in the assay on Rattus norvegicus [2] it was 84%. In addition, the ED50 with Rattus norvegicus [3] amounted to 123 mg/kg. The concentration for half-maximal inhibition (IC50) in assay [4] is over 100 µM.

For `CC(C)(C)c1ccc2c(c1)C(=O)N(c1cc(Cl)c(Cl)c(Cl)c1)C2=O`, the results for the inhibition in vivo at 100 mg/kg in the assay with Rattus norvegicus [1] and with Rattus norvegicus [2] were 35% and 60%, respectively. Also, the ED50 with Rattus norvegicus [3] was determined as 195 mg/kg. The same molecule had an IC50 in assay [4] of over 100 µM.

With `COc1cc(N2C(=O)c3ccc(C)cc3C2=O)cc(OC)c1OC`, the results for the inhibition in vivo at 100 mg/kg in the assay on Rattus norvegicus [1] and in the assay on Rattus norvegicus [2] were 84% and 94%, respectively. The ED50 with Rattus norvegicus [3] came out at 107 mg/kg. The molecule further registered an IC50 in assay [4] of over 100 µM.

In the case of `COc1cc(N2C(=O)c3c(Br)c(Br)c(Br)c(Br)c3C2=O)cc(OC)c1OC`, the inhibition in vivo at 100 mg/kg worked out at 42% in the assay with Rattus norvegicus [1] and 55% in the assay on Rattus norvegicus [2]. In addition, the median effective dose (ED50) in the assay on Rattus norvegicus [3] was 213 mg/kg. In assay [4], this molecule had an IC50 of over 100 µM.

Turning to `O=C1[C@H]2CC=CC[C@H]2C(=O)N1c1cc(Cl)c(Cl)c(Cl)c1`, the IC50 in assay [4] is over 100 µM.

Turning to `COc1cc(N2C(=O)c3ccc(C(C)(C)C)cc3C2=O)cc(OC)c1OC`, the inhibition in vivo at 100 mg/kg in the assay with Rattus norvegicus [1] came to 60%; with Rattus norvegicus [2] it was 89%. In addition, the ED50 with Rattus norvegicus [3] was determined as 146 mg/kg. The IC50 in assay [4] is over 100 µM.

As for `O=C1c2cccc3cccc(c23)C(=O)N1c1cc(Cl)c(Cl)c(Cl)c1`, the inhibition in vivo at 100 mg/kg is 79% in the assay on Rattus norvegicus [1] and 88% in the assay with Rattus norvegicus [2]. In the assay with Rattus norvegicus [3], the 50% effective dose (ED50) came to 115 mg/kg. Besides, the concentration for half-maximal inhibition (IC50) in assay [4] was over 100 µM.

Take `O=C1c2c(Cl)c(Cl)c(Cl)c(Cl)c2C(=O)N1c1cc(Cl)c(Cl)c(Cl)c1`: the inhibition in vivo at 100 mg/kg is 44% in the assay on Rattus norvegicus [1] and 45% in the assay with Rattus norvegicus [2]. Also, the ED50 in the assay with Rattus norvegicus [3] is 229 mg/kg. In assay [4], this molecule had a half-maximal inhibitory concentration (IC50) of over 100 µM.

For `O=C1CCC(=O)N1c1cc(Cl)c(Cl)c(Cl)c1`, the inhibition in vivo at 100 mg/kg in the assay with Rattus norvegicus [1] was found to be 30%; with Rattus norvegicus [2] it was 33%. Also, in assay [4], the half-maximal inhibitory concentration (IC50) was over 100 µM.

On to `COc1cc(N2C(=O)c3cccc4cccc(c34)C2=O)cc(OC)c1OC`, for which the inhibition in vivo at 100 mg/kg in the assay on Rattus norvegicus [1] was found to be 86%; in the assay with Rattus norvegicus [2], 91%. For the same molecule, the median effective dose (ED50) with Rattus norvegicus [3] was 117 mg/kg. In assay [4], this molecule returned an IC50 of over 100 µM.

With `O=C(O)Cc1ccccc1Nc1c(Cl)cccc1Cl` [DICLOFENAC], the inhibition in vivo at 100 mg/kg came out at 88% in the assay on Rattus norvegicus [1] and 89% in the assay with Rattus norvegicus [2]. In addition, the median effective dose (ED50) in the assay on Rattus norvegicus [3] was found to be 114 mg/kg.

Take `COc1cc(N2C(=O)C3C(C2=O)C2(Cl)C(Cl)=C(Cl)C3(Cl)C2(Cl)Cl)cc(OC)c1OC` (stereo not drawn): the inhibition in vivo at 100 mg/kg with Rattus norvegicus [1] is 36%; in the assay with Rattus norvegicus [2] it was 34%. The half-inhibitory concentration (IC50) in assay [4] was over 100 µM.

Take `O=C1c2ccccc2C(=O)N1c1cc(Cl)c(Cl)c(Cl)c1`: the inhibition in vivo at 100 mg/kg with Rattus norvegicus [1] is 49%; with Rattus norvegicus [2], 70%. Besides, the ED50 with Rattus norvegicus [3] amounted to 172 mg/kg. In assay [4], this molecule gave an IC50 of over 100 µM.

For `COc1cc(N2C(=O)c3ccccc3C2=O)cc(OC)c1OC`, the inhibition in vivo at 100 mg/kg in the assay with Rattus norvegicus [1] was 43%; in the assay on Rattus norvegicus [2] it was 67%. The ED50 in the assay on Rattus norvegicus [3] amounted to 185 mg/kg. Also, the IC50 in assay [4] was over 100 µM.

In the case of `O=C1C2C(C(=O)N1c1cc(Cl)c(Cl)c(Cl)c1)C1(Cl)C(Cl)=C(Cl)C2(Cl)C1(Cl)Cl` (stereo not drawn), the inhibition in vivo at 100 mg/kg in the assay on Rattus norvegicus [1] is 23%; with Rattus norvegicus [2], 37%. For the same molecule, the IC50 in assay [4] was over 100 µM.

With `O=C1c2nccnc2C(=O)N1c1cc(Cl)c(Cl)c(Cl)c1`, the figures for the inhibition in vivo at 100 mg/kg in the assay with Rattus norvegicus [1] and with Rattus norvegicus [2] were 47% and 73%, respectively. Moreover, the 50% effective dose (ED50) in the assay on Rattus norvegicus [3] was found to be 175 mg/kg. Besides, the IC50 in assay [4] is over 100 µM.

For `COc1cc(-n2c(=O)c3ccccc3c3ccccc3c2=O)cc(OC)c1OC`, the inhibition in vivo at 100 mg/kg was determined as 86% in the assay on Rattus norvegicus [1] and 84% with Rattus norvegicus [2]. Moreover, in the assay on Rattus norvegicus [3], the 50% effective dose (ED50) came to 120 mg/kg. In assay [4], the half-inhibitory concentration (IC50) is over 100 µM.

Regarding `O=C1c2ccc([N+](=O)[O-])cc2C(=O)N1c1cc(Cl)c(Cl)c(Cl)c1`, the inhibition in vivo at 100 mg/kg in the assay with Rattus norvegicus [1] and in the assay with Rattus norvegicus [2] was 79% throughout. The 50% effective dose (ED50) in the assay with Rattus norvegicus [3] is 122 mg/kg. For the same molecule, 36.1 µM corresponded to half-maximal inhibition in assay [4] (IC50).
